Tested on: MS2 coat protein
Test: apparent Kd, MS2 coat protein; higher = weaker binding; RNA-MaP array; FMN 200 µM where present
In short: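 Apparent Kd: the median of filtered binding-curve fits from single clusters. Designs were transcribed on Illumina sequencing-chip clusters by stalled E. coli RNA polymerase and titrated with SNAP-549-labelled MS2 coat protein from 0.7 or 1.5 nM, doubling to 3 µM, in 100 mM Tris-HCl pH 7.5, 80 mM KCl, 4 mM MgCl2, BSA, DTT, yeast tRNA and Tween-20. Each series ran without and then with constant ligand, and green signal was normalised to red-channel RNA signal and control-cluster median Fmax.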

[1] = designed as: OFF switch for flavin mononucleotide, no ligand
[2] = ligand present: flavin mononucleotide, designed as: OFF switch for flavin mononucleotide
[3] = designed as: ON switch for flavin mononucleotide, no ligand
[4] = ligand present: flavin mononucleotide, designed as: ON switch for flavin mononucleotide

Row | Sequence | apparent Kd [1] | apparent Kd [2] | apparent Kd [3] | apparent Kd [4]
1 | GCCCGUGCGGAGGAUAUUGAUAUCCCAGUCUAUCAAGAAGGCUGCACAUGAGGAUCACCCAUGUGACCUGUGCU | 18.8 nM | 51.7 nM |  | 
2 | GCACGAUCCUCAGGAUAUCACUGAAACAUGAGGAUCACCCAUGUGCGCAGAUGAGAAGGGAGGACUCCGUCUGACUAAAAGUUA |  |  | 113 nM | 9.95 nM
3 | AAUUAGGUCACAGGAUAUACAUCAUCCAUAGAUGUAGAAGGGUGUCAAAGUAAUAUCUGACAUGAGGAUCACCCAUGUUUCCAC |  |  | 23.3 nM | 9.28 nM
4 | UUUCUCGUUGUGAGGAUAUCGUUUUUGUCUCGGAUCGAGAAGGCACAUGAGGAUCACCCAUGUUUGUUGUGGUU | 85.1 nM | 103 nM |  | 
5 | AAUAACAGAGGAUAUACUAUUUUAUGUGUUUGUUGUUUUGAACAUGAGGAUCACCCAUGUAGAAGGCUGAUUAA | 40.5 nM | 47 nM |  | 
6 | UACCGCGACAACACGGUAUCACAUGAGGAUCACCCAUGUUCACAGGAUAUGCGAUAGCCAACGAAGCAGAAGGGUGAUUACUUA |  |  | 37.3 nM | 263 nM
7 | GUUGCUAUCGGAGGAUAUUCAUACCGGAAACGGACAUGAGGAUCACCCAUGUGGCGAAAGCCAUGGGAGAAGGCCGAUAGCAAC |  |  | 1350 nM | 138 nM
8 | AAGAAACAUGAGGAUCACCCAUGUAGAAAUAUGGGAGGAUAUACGAGGACGAAAGUCAAAGUAGAAGGCCUAAGAA |  |  | 56.9 nM | 27.4 nM
9 | GUGUACGGAGGAUAUAUAUGGGCAGCAUACGCUGCAGCUUCACAUGAGGAUCACCCAUGUAGAAGGCUGUGCAC | 22.4 nM | 129 nM |  | 
10 | CUCAUGUGAGGAUAUCAGUAGUAAAAAAAUAAAAUUACUACUGAGAAGGCACAUGAGGAUCACCCAUGUGCCAA | 16.1 nM | 28.6 nM |  | 
11 | UGUAAGAUGCAGAAGGUGUUAGCUAGAGCUACGACAUGAGGAUCACCCAUGUACUAGAAACAGUACAAGGAUAUGCAUCUUACG |  |  | 17.5 nM | 6.57 nM
12 | AAUUCGUUCUAGAAGGUGCAUUUUUUAAACAUGCAAGGAUAUAGACAUGAGGAUCACCCAUGUCUAUGAGACAUCGGCCUCCUG | 6.3 nM | 13.3 nM |  | 
13 | GGUACCAACACAGGAUAUGCAAUCCUUUGGGUUGCAGAAGGGUGAAAACAUGAGGAUCACCCAUGUGGUACCGGGCGUGAGCCC |  |  | 473 nM | 39.8 nM
14 | CGCUCUAUAUAUUAGGCAAGAAUCAGAAGGCGUUACAUGAGGAUCACCCAUGUUUUGUAUAGUAACGAGGAUAUGAUAUGAGCG | 13.6 nM | 14.5 nM |  | 
15 | UUAUCUUGUCAAGGAUAUGUUGUAUUGAUCUGAAAACAUGAGGAUCACCCAUGUAUACGGUGGGAACAGAAGGUGAAUGUAGAA |  | 721 nM |  | 
16 | UUAUUAUAUGUAGGAUAUGCAUAUUAUUAUUGUGCAGAAGGACAUGAGGAUCACCCAUGUAUAUUAUUAUUAUAUAUUAUAUGU | 25.7 nM | 30.2 nM |  | 
17 | AAUUGACACGUAGGAUAUCGCUUUAAUUUAACACGAGAAGGACGUACAUGAGGAUCACCCAUGUUAAAUGGUGUAGAUUAAUUG | 167 nM | 382 nM |  | 
18 | AUGCGACAUGAGGAUCACCCAUGUGAGGAUAUGGCCUGUUUGGCGUGUGCUGGCUCUGUCAGAAGGCGCGUGGG | 103 nM | 270 nM |  | 
19 | AAUUAUAGGUAGAAGGUACUGACUUAUGUGUUGUAAGGAUAUACCAAAUUAUUAGAUCUCAAGUUACAUGAGGAUCACCCAUGU |  |  | 9.18 nM | 7.97 nM
20 | AGUGUCAUCGAGAAGGCCUCAACAUGAGGAUCACCCAUGUUGUAAUAUGGGAGGAUAUCGAUGAUACAGCUACGUUUCGUAGCA |  |  | 20.7 nM | 5.79 nM
21 | UUAAUUAAUUAAUUAUACAUGAGGAUCACCCAUGUAAGUGAUCAGGAUAUCAGCUCGAUUAGAGCUGAGAAGGGAUCCAUGUAA |  |  | 109 nM | 81.3 nM
22 | GAGUGGUGGAGAGGAUAUGCAUUGUUAUUCACUGUAGAAGGUUCUAACAUGAGGAUCACCCAUGUAGGACUAUUCCUGUGUUUU |  |  | 13.5 nM | 11.1 nM
23 | GUCAGCUCGUGAGGAUAUACAUGUGCUGGAUACAGCAUUAAAUAAUUCACAUGAGGAUCACCCAUGUAGAAGGCACGAGCUGAU | 17.9 nM | 42.9 nM |  | 

Source: the EternaBench riboswitch data
